In PMC5503752 (Biophysical chemistry, 2017):
Where two headings read alike, the source gives them in different places.

Key:
[1] = system: sites III and IV of CaM bound to the NaV1.2 IQ motif; test: Simulation of calcium binding to CaM bound to the NaV1.2 IQ motif
In short: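 Calcium binding to sites III and IV of IQ-bound CaM was simulated by thermodynamic linkage. Inputs were earlier-measured calcium-binding energies of CaM alone (ΔG1 −7.76, ΔG2 −15.92 kcal/mol) and the apo-versus-Ca2+ difference in IQ binding. The simulation used a total free energy of −13.99 kcal/mol and the same cooperativity as free CaM.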

[2] = system: CaM; conditions: absence of IQ motif; same conditions as this study; cited from earlier work
[3] = system: CaM bound to NaV1.2 IQ motif; conditions: cited from earlier work
[4] = molecular target: rat NaV1.2 IQ motif (residues 1901-1927) in YFP-CFP biosensor; test: CaM titrations of NaV1.2IQ YFP-CFP FRET biosensor; assay type: binding; conditions: for Kd: read-out: Kd, apo CaM, apo (no CaCl2), pH 7.4, 22 °C, calculated from average ΔG
In short: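 Rat NaV1.2 residues 1901–1927 inserted between YFP and CFP, expressed in BL21(DE3) (IPTG, 40 h, 18 °C), used as clarified lysate. Biosensor at 0.5 nM (apo) to 5 nM (Ca2+). Titrant: paramecium-sequence CaM or its domains.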

[5] = system: NaV1.5 DIII-DIV linker; conditions: cited from earlier work
[6] = system: NaV1.2IQ biosensor; assay type: binding, rat; conditions: for fractional decrease/change in YFP intensity of biosensor, apo: [CaM]:[biosensor] = 10^3:1, biosensor 4 nM, excitation 430 nm, YFP 525 nm
In short: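 Steady-state emission spectra were recorded with 430 nm excitation, showing CFP at 475 nm and YFP at 525 nm. Samples were biosensor alone or with >10^3-fold excess apo or Ca2+-saturated CaM, CaMN or CaMC, in titration buffer at pH 7.4 and 22 °C. Spectra were buffer-subtracted, dilution-corrected and normalized to free-biosensor intensity at 525 nm. Fractional YFP decrease was taken at λmax.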

[7] = system: NaV1.2 IQ motif; parameters: species or system rat; conditions: free [CaM] 50–100 nM (estimated)
In short: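 Single-site fractional saturation isotherms of the IQ motif by apo or calcium-saturated CaM were simulated from the single-site binding equation. Input was the free energies measured by biosensor titration.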

[8] = system: rat Nav1.2IQp; conditions: thermodynamic linkage analysis; cited from earlier work
[9] = system: IQ motifs of NaV1.2, 1.5, and 1.6; conditions: cited from earlier work
[10] = system: ryanodine receptor RyR1; conditions: cited from earlier work
[11] = system: CaV1.2 IQ motif; conditions: cited from earlier work

Compound: [Ca+2] [calcium]
- total free energy of calcium binding to sites III and IV of CaM bound to NaV1.2 IQ motif ([1]; simulation for illustration, same cooperativity as CaM alone): -13.99 kcal/mol
- ΔG1 (printed AG1) of calcium binding to CaM alone [2]: -7.76 kcal/mol
- ΔG2 of calcium binding to CaM alone [2]: -15.92 kcal/mol
- calcium equivalents (ions per CaM) required for saturation ([3]; CaM bound to NaV1.2 IQ motif, NMR titration): 4
- calcium-binding affinity of sites III and IV (CaMC) in CaM-IQp complex [3]: diminished

Compound: C-domain of CaM [CaMC]
- Kd [4]: 11.6 nM
- calcium-saturated CaMC bound to NaV1.2-IQ ([1]; neuronal intracellular Ca^2+ range centered on 10 03BCM, simulation, Fig. 7B): 50–75%
- affinity of CaMC for NaV1.5 DIII-DIV linker [5]: micromolar affinity

Compound: Calmodulin [CaM]
- ratio of Kd, (Ca^2+)4-CaM over apo CaM (higher, weaker) ([4]; (Ca^2+)4-CaM vs apo CaM): ~ 30 fold
- Kd [4]: 3.2 nM
- fractional decrease/change in YFP intensity of biosensor, apo [6]: 36%
- predicted occupancy of IQ motif by (Ca^2+)4-CaM at high calcium ([1]; 10 03BCM free calcium): ~ 68%
- predicted occupancy of NaV1.2 IQ motif, (Ca^2+)4-CaM [7]: 37–54%
- predicted occupancy of NaV1.2 IQ motif, apo CaM [7]: 94–97%
- relative affinity of apo vs calcium-saturated CaM for rat Nav1.2IQp [8]: binds more favorably than calcium-saturated CaM
- affinity for apo CaM relative to (Ca^2+)4-CaM, NaV IQ motifs [9]: higher affinity for apo CaM than (Ca^2+)4-CaM
- effect on RyR1 ([10]; listed as apo CaM): activated
- effect on RyR1 ([10]; listed as calcium-saturated CaM): inhibited
- affinity of (Ca^2+)4-CaM relative to apo CaM for CaV1.2 IQ motif [11]: higher affinity for (Ca^2+)4-CaM than apo CaM

Compound: N-domain of CaM [CaMN]
- binding to NaV1.2IQ biosensor, in words ([4]; CaMN, apo and 1 mM calcium): negligible binding
- deflection in fluorescence intensity relative to that seen at 50 nM CaMC ([6]; 50 pM CaMN (so in the source) vs 50 nM CaMC): less than 1%
- fractional decrease/change in YFP intensity of biosensor, apo [6]: ~ 1%
- binding of CaMN to NaV IQ motifs ([9]; NaV1.2, 1.5 and 1.6 IQ motifs): undetectable or very weak binding
